Results from ChEMBL document CHEMBL1146217, “Growth inhibition of Mycobacterium bovis, Mycobacterium tuberculosis and Mycobacterium avium in vitro: effect of 1-beta-D-2'-arabinofuranosyl and 1-(2'-deoxy-2'-fluoro-beta-D-2'-ribofuranosyl) pyrimidine nucleoside analogs” (J Med Chem, 2007).
In brackets after ≈: the same amount, converted by molar mass.

Key:
Assay type in all cases: functional
Details in all cases: variant bovis BCG
[1] = system: Mycobacterium tuberculosis; test: Antimycobacterial activity against Mycobacterium bovis BCG at 100 ug/mL by microplate Alamar blue assay
Summary of the method: (§1)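 MABA with M. bovis BCG, M. tuberculosis H37Ra or M. avium ATCC 25291. DMSO stocks (10 mg/mL) diluted in 7H9GC; final inoculum 2.5 × 10⁵ CFU/mL. Incubated 6 days, then alamar blue plus Tween 80 added and read by fluorescence after about 24 h. […]. Tested in triplicate at 100, 50, 10 and 1 µg/mL; two experiments, mean reported.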

[2] = system: Mycobacterium tuberculosis; test: Antimycobacterial activity against Mycobacterium bovis BCG at 50 ug/mL by microplate Alamar blue assay; summary of the method: as §1
[3] = system: Mycobacterium tuberculosis; test: Antimycobacterial activity against Mycobacterium bovis BCG by microplate Alamar blue assay
Summary of the method: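 Same alamar blue microplate setup (7H9GC, 2.5 × 10⁵ CFU/mL, 6 days, then dye read after about 24 h), using 2-fold compound dilutions. MIC90 is the lowest concentration giving about 90% inhibition relative to bacteria-only wells after background subtraction. Visual MIC is the lowest concentration preventing the blue-to-pink change.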

[4] = system: Mycobacterium tuberculosis; test: Antimycobacterial activity against Mycobacterium bovis BCG at 10 ug/mL by microplate Alamar blue assay; summary of the method: as §1
[5] = system: Mycobacterium tuberculosis; test: Antimycobacterial activity against Mycobacterium bovis BCG at 1ug/mL by microplate Alamar blue assay; summary of the method: as §1

Structure (SMILES) | inhibition at 100 µg/mL [1] [%] | inhibition at 50 µg/mL [2] [%] | MIC90 [3] [µg/mL] | inhibition at 10 µg/mL [4] [%] | inhibition at 1 µg/mL [5] [%]
CCCc1ccc(C#Cc2cn([C@@H]3O[C@H](CO)[C@@H](O)[C@@H]3O)c(=O)[nH]c2=O)cc1 | 100 | 50 | 100 (≈ 259 µM) | – | –
CCCCCC#Cc1cn([C@@H]2O[C@H](CO)[C@@H](O)[C@@H]2O)c(=O)[nH]c1=O | 25 | – | – | – | –
O=c1[nH]c(=O)n([C@@H]2O[C@H](CO)[C@@H](O)[C@@H]2O)cc1C(O)C(Br)Br (some centres not stated) | 0 | – | – | – | –
CCCCCCCCCCCC#Cc1cn([C@@H]2O[C@H](CO)[C@@H](O)[C@@H]2O)c(=O)[nH]c1=O | 100 | 100 | 10 (≈ 23.7 µM) | 50 | –
O=C(O)C(I)C(O)c1cn([C@@H]2O[C@H](CO)[C@@H](O)[C@H]2F)c(=O)[nH]c1=O (some centres not stated) | 0 | – | – | – | –
O=C(O)/C=C/c1cn([C@@H]2O[C@H](CO)[C@@H](O)[C@@H]2O)c(=O)[nH]c1=O | 0 | – | – | – | –
O=c1[nH]c(=S)ccn1[C@@H]1O[C@H](CO)[C@@H](O)[C@H]1F | 25 | – | – | – | –
CCOC(=O)C(Br)C(O)c1cn([C@@H]2O[C@H](CO)[C@@H](O)[C@H]2F)c(=O)[nH]c1=O (some centres not stated) | 0 | – | – | – | –
CCCCCCCCCCC#Cc1cn([C@@H]2O[C@H](CO)[C@@H](O)[C@H]2F)c(=O)[nH]c1=O | 100 | 100 | 1 (≈ 2.44 µM) | 100 | 70
O=c1[nH]c(=O)n([C@@H]2O[C@H](CO)[C@@H](O)[C@@H]2O)cc1C(O)CI (some centres not stated) | 0 | – | – | – | –
O=c1[nH]c(=S)ccn1[C@@H]1O[C@H](CO)[C@@H](O)[C@@H]1O | 0 | – | – | – | –
CCCCCCCCC#Cc1cn([C@@H]2O[C@H](CO)[C@@H](O)[C@H]2F)c(=O)[nH]c1=O | 100 | 75 | 50 (≈ 131 µM) | 50 | 30
O=c1[nH]c(=O)n([C@@H]2O[C@H](CO)[C@@H](O)[C@H]2F)cc1Br | 0 | – | – | – | –
O=c1[nH]c(=O)n([C@@H]2O[C@H](CO)[C@@H](O)[C@H]2F)cc1Cl | 50 | 50 | – | – | –
O=c1[nH]c(=O)n([C@@H]2O[C@H](CO)[C@@H](O)[C@@H]2O)cc1Cl | 0 | – | – | – | –
CCOC(=O)/C=C/c1cn([C@@H]2O[C@H](CO)[C@@H](O)[C@H]2F)c(=O)[nH]c1=O | 0 | – | – | – | –

Structure (SMILES) | inhibition at 100 µg/mL [1] [%] | inhibition at 50 µg/mL [2] [%] | MIC90 [3] [µg/mL] | inhibition at 10 µg/mL [4] [%] | inhibition at 1 µg/mL [5] [%]
COC(CI)c1cn([C@@H]2O[C@H](CO)[C@@H](O)[C@@H]2O)c(=O)[nH]c1=O (some centres not stated) | 0 | – | – | – | –
CCCCCCCCCCCCC#Cc1cn([C@@H]2O[C@H](CO)[C@@H](O)[C@H]2F)c(=O)[nH]c1=O | 100 | 100 | 10 (≈ 22.8 µM) | 50 | –
Cc1cn([C@@H]2O[C@H](CO)[C@@H](O)[C@@H]2O)c(=O)[nH]c1=S | 0 | – | – | – | –
O=c1[nH]c(=O)n([C@@H]2O[C@H](CO)[C@@H](O)[C@@H]2O)cc1C(O)C(Cl)Cl (some centres not stated) | 0 | – | – | – | –
CCOC(=O)C(Cl)C(O)c1cn([C@@H]2O[C@H](CO)[C@@H](O)[C@H]2F)c(=O)[nH]c1=O (some centres not stated) | 0 | – | – | – | –
CO[C@H]1/C=C/O[C@@]2(C)Oc3c(C)c(O)c4c(O)c(c(/C=N/N5CCN(C)CC5)c(O)c4c3C2=O)NC(=O)/C(C)=C\C=C\[C@H](C)[C@H](O)[C@@H](C)[C@@H](O)[C@@H](C)[C@H](OC(C)=O)[C@@H]1C [RIFAMPIN] | – | – | 0.5 (≈ 0.608 µM) | – | –
O=c1[nH]c(=O)n([C@@H]2O[C@H](CO)[C@@H](O)[C@@H]2O)cc1Br | 0 | – | – | – | –
CCCCCCCCC#Cc1cn([C@@H]2O[C@H](CO)[C@@H](O)[C@@H]2O)c(=O)[nH]c1=O | 100 | 50 | 100 (≈ 263 µM) | 30 | –
CCCCCCCCCCCC#Cc1cn([C@@H]2O[C@H](CO)[C@@H](O)[C@H]2F)c(=O)[nH]c1=O | 100 | 100 | 1 (≈ 2.36 µM) | 100 | 90
O=C(O)/C=C/c1cn([C@@H]2O[C@H](CO)[C@@H](O)[C@H]2F)c(=O)[nH]c1=O | 0 | – | – | – | –
CCCCCCCCCCC#Cc1cn([C@@H]2O[C@H](CO)[C@@H](O)[C@@H]2O)c(=O)[nH]c1=O | 100 | 100 | 1 (≈ 2.45 µM) | 100 | 75
CCCCCC#Cc1cn([C@@H]2O[C@H](CO)[C@@H](O)[C@H]2F)c(=O)[nH]c1=O | 50 | – | – | – | –
CCOC(=O)/C=C/c1cn([C@@H]2O[C@H](CO)[C@@H](O)[C@@H]2O)c(=O)[nH]c1=O | 0 | – | – | – | –
CCCCCCCCCCCCC#Cc1cn([C@@H]2O[C@H](CO)[C@@H](O)[C@@H]2O)c(=O)[nH]c1=O | 100 | 100 | 10 (≈ 22.9 µM) | 50 | –
Cc1cn([C@@H]2O[C@H](CO)[C@@H](O)[C@H]2F)c(=O)[nH]c1=S | 25 | – | – | – | –
